Results as given in ChEMBL document CHEMBL1128174, “Enhanced D1 affinity in a series of piperazine ring substituted 1-piperazino-3-arylindans with potential atypical antipsychotic activity” (J Med Chem, 1995).
Several values for one entry are separate records, joined by “and”; a condition that tells them apart may be missing. Equal values may be shown once.

Experiments:
D(1A) dopamine receptor = D(1A) dopamine receptor (Rattus norvegicus, UniProt P18901); experiment: Binding affinity for dopamine receptor D1, activity is expressed as IC50 values.
Sequence of D(1A) dopamine receptor (P18901 whole entry): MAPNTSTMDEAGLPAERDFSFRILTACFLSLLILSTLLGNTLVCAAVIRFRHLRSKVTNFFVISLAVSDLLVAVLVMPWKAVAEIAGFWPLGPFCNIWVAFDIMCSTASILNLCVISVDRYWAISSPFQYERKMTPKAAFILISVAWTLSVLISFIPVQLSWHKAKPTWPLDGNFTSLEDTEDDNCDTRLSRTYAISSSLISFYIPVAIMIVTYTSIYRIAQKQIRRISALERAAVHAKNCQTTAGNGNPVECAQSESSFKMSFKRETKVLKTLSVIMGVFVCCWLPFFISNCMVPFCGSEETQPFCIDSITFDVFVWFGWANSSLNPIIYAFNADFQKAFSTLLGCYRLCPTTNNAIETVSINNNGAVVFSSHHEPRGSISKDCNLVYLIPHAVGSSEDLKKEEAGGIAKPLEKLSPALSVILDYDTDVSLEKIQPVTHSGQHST

D(2) dopamine receptor = D(2) dopamine receptor (Rattus norvegicus, UniProt P61169); experiment: Binding affinity against dopamine receptor D2
Sequence of D(2) dopamine receptor (P61169 whole entry): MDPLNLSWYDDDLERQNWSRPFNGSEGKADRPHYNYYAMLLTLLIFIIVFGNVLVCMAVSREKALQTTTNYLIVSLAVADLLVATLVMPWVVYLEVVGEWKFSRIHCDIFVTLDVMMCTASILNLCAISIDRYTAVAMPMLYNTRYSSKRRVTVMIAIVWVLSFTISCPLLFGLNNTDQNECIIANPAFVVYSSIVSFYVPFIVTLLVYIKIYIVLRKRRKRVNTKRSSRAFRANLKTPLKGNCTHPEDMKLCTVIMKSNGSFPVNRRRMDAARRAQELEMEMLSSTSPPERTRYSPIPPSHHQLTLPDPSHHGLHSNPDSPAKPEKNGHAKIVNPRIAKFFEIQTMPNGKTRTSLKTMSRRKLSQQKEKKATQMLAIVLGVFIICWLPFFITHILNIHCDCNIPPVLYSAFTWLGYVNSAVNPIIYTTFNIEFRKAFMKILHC

Rattus norvegicus [1] = species: Rattus norvegicus; experiment: Cataleptogenic effect in rats; type: functional
How it was run: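 Rats scored on a vertical wire grid hourly 1–6 h after dosing; catalepsy counted when immobility lasted at least 15 s.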

Mus musculus = species: Mus musculus; experiment: Antagonism of methyl phenidate-induced gnawing behavior in mice; type: functional
How it was run: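 Test compound given ip (or sc) 2 h before methyl phenidate (60 mg/kg); mice housed in pairs on corrugated cardboard in gnawing cages, 5–9 pairs per dose.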

[2] = target: 5-hydroxytryptamine receptor 2A (Rattus norvegicus, UniProt P14842); experiment: Binding affinity for 5-hydroxytryptamine 2A receptor, activity is expressed as IC50 values.
Sequence of 5-hydroxytryptamine receptor 2A (P14842 whole entry): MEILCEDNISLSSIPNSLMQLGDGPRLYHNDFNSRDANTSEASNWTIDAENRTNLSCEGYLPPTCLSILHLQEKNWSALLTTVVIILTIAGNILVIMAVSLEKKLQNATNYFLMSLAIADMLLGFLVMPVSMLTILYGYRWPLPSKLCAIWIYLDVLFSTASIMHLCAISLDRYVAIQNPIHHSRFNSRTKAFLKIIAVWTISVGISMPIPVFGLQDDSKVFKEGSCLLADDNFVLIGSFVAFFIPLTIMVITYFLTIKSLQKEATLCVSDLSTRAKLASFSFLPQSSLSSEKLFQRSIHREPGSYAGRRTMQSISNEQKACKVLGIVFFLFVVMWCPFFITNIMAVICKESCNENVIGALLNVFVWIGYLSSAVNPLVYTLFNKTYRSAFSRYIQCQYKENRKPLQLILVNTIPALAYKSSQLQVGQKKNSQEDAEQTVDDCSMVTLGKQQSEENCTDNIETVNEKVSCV

Rattus norvegicus [3] = species: Rattus norvegicus; experiment: In vitro inhibition of [3H]5-HT uptake in rat brain (minus pons, medulla oblongata and cerebellum) homogenates.; type: functional
Rattus norvegicus [4] = species: Rattus norvegicus; experiment: In vitro inhibition of [3H]NE uptake in rat occipital lobe (plus temporal cortex) homogenates.; type: functional
Rattus norvegicus [5] = species: Rattus norvegicus; experiment: In vitro inhibition of [3H]dopamine uptake in rat corpus striatum homogenates.; type: functional
[6] = Rattus norvegicus, read-out: ED50
[7] = Rattus norvegicus, Corpus striatum

| Compound | IC50 (D(1A) dopamine receptor) [nM] | IC50 (D(2) dopamine receptor) [nM] | ED50 (Rattus norvegicus [1]; [6]) [µmol/kg] | ED50 (Mus musculus; Mus musculus, read-out: ED50) [µmol/kg] | other results |
| --- | --- | --- | --- | --- | --- |
| OCCN1CCN(C2CC(c3ccc(F)cc3)c3ccc(C(F)(F)F)cc32)CC1 (centres undefined) | 23 | 10 | – | – | – |
| CC(C)c1ccc2c(c1)C(N1CCN(CCO)CC1)CC2c1ccc(F)cc1 (centres undefined) | 66 | 14 | – | – | – |
| OCCN1CCN(C2CC(c3ccccc3)c3ccccc32)CC1 (centres undefined) | 730 | 2800 | – | – | – |
| CN1CCN(C2CC(c3ccc(F)cc3)c3cccc(Cl)c32)CC1(C)C (centres undefined) | – | – | > 41 | > 41 | – |
| CC1(C)CN(C2CC(c3ccc(F)cc3)c3ccc(Cl)cc32)CCN1CCO (centres undefined) | – | – | 3.7 | 0.34 | – |
| CN1CCN(C2CC(c3ccccc3F)c3ccc(Cl)cc32)CC1(C)C (centres undefined) | – | – | > 33 | 34 | – |
| Cc1ccc2c(c1)C(N1CCN(C)CC1)CC2c1ccc(F)cc1 (centres undefined) | 38 | 13 | – | – | – |
| CN1CCN(C2CC(c3ccccc3)c3ccc(Cl)cc32)CC1 (centres undefined) | 16 | 61 | – | – | – |
| OCCN1CCN(C2CC(c3ccc(F)cc3)c3ccc(F)cc32)CC1 (centres undefined) | 16 | 82 | – | – | – |
| CC1(C)CN(C2CC(c3ccc(F)cc3)c3ccc(C(F)(F)F)cc32)CCN1 (centres undefined) | – | – | > 51 | 2.7 | IC50 [2]: 7.5 nM |
| CN1CCN(C2CC(c3ccc(F)cc3)c3ccc(Br)cc32)CC1(C)C (centres undefined) | – | – | 9.4 | 1.5 | – |
| COc1ccc2c(c1)C(N1CCN(CCO)CC1)CC2c1ccc(F)cc1 (centres undefined) | 210 | 86 | – | – | – |
| CN1CCN(C2CC(c3cccc(F)c3)c3ccc(Cl)cc32)CC1(C)C (centres undefined) | – | – | > 33 | > 33 | – |
| CC1(C)CN(C2CC(c3ccc(F)cc3)c3ccc(Cl)cc32)CCN1CCCO (centres undefined) | 1.1 | 21 | < 17 | – | – |
| CN1CCN(C2CC(c3ccc(F)cc3)c3ccc(C(F)(F)F)cc32)CC1 (centres undefined) | 17 | 8.1 | – | – | – |
| CCC1(CC)CN(C2CC(c3ccc(F)cc3)c3ccc(Cl)cc32)CCN1C (centres undefined) | – | – | > 20 | > 81 | – |
| Cc1ccc2c(c1)C(N1CCN(CCO)CC1)CC2c1ccc(F)cc1 (centres undefined) | 51 | 23 | – | – | – |
| CC1CN(C2CC(c3ccc(F)cc3)c3ccc(Cl)cc32)CC(C)N1C (centres undefined) | 13 | 120 | > 36 | 53 | – |
| CN1CCN(C2CC(c3ccc(F)cc3)c3c(Cl)cccc32)CC1(C)C (centres undefined) | – | – | – | > 36 | – |
| CN1CCN(C2CC(c3ccc(Cl)cc3)c3ccc(Cl)cc32)CC1(C)C (centres undefined) | 34 | 63 | – | > 69 | IC50 [2]: 32 nM |
| CS(=O)(=O)c1ccc2c(c1)C(N1CCN(CCO)CC1)CC2c1ccc(F)cc1 (centres undefined) | 690 | 42 | – | – | – |
| Cc1ccc2c(c1)C(N1CCNC(C)(C)C1)CC2c1ccc(F)cc1 (centres undefined) | – | – | > 29 | 33 | – |
| Cc1ccc2c(c1)C(N1CCN(C)C(C)(C)C1)CC2c1ccc(F)cc1 (centres undefined) | – | – | 33 | 1.4 | – |
| CN1CCN(C2CC(c3ccc(F)cc3)c3ccc(F)cc32)CC1 (centres undefined) | – | – | – | – | IC50 (Rattus norvegicus [3]): 610 nM and 3900 nM |
| Fc1ccc(C2CC(N3CCN4CCCCC4C3)c3cc(Cl)ccc32)cc1 (centres undefined) | – | – | 4.1 | 14 | – |
| CSc1ccc2c(c1)C(N1CCN(CCO)CC1)CC2c1ccc(F)cc1 (centres undefined) | 39 | 13 | – | – | – |
| CC1CN(C2CC(c3ccc(F)cc3)c3ccc(Cl)cc32)C(C)CN1C (centres undefined) | 19 | 41 | > 33 | > 66 | – |

| Compound | IC50 (D(1A) dopamine receptor) [nM] | IC50 (D(2) dopamine receptor) [nM] | ED50 (Rattus norvegicus [1]; [6]) [µmol/kg] | ED50 (Mus musculus; Mus musculus, read-out: ED50) [µmol/kg] | other results |
| --- | --- | --- | --- | --- | --- |
| CN1CCN(C2CC(c3ccc(F)cc3)c3ccc(C(F)(F)F)cc32)CC1(C)C (centres undefined) | – | – | 5.2 | 0.99 | – |
| CN1CCN(C2CC(c3ccc(F)cc3)c3ccc(Cl)cc32)CC12CCC2 (centres undefined) | – | – | 69 | 1 | – |
| CC1CN(C2CC(c3ccc(F)cc3)c3ccc(Cl)cc32)CCN1C (centres undefined) | – | – | 9.3 | 0.27 | – |
| CN1CCN(C2CC(c3ccc(F)cc3)c3ccc(Cl)cc32)CC12CCCCC2 (centres undefined) | – | – | – | > 80 | – |
| CN1CCN(C2CC(c3ccccc3)c3ccccc32)CC1(C)C (centres undefined) | – | – | > 36 | > 36 | – |
| OCCN1CCN(C2CC(c3ccc(F)cc3)c3cccc(Cl)c32)CC1 (centres undefined) | 130 | – | – | – | – |
| CC(C)N1CCN(C2CC(c3ccc(F)cc3)c3ccc(Cl)cc32)CC1(C)C (single isomer, unassigned; (+)) | 52 | – | – | – | IC50 (Rattus norvegicus [4]): 100 nM; IC50 (Rattus norvegicus [3]): 2600 nM; IC50 (Rattus norvegicus [5]): 20 nM |
| CC1(C)CN(C2CC(c3ccc(F)cc3)c3ccc(Cl)cc32)CCN1 (single isomer, unassigned; (+)) | 1100 | 12000 | – | – | IC50 (Rattus norvegicus [4]): 290 nM; IC50 (Rattus norvegicus [3]): > 100 nM; IC50 [2]: 3600 nM; IC50 (Rattus norvegicus [5]): 29 nM |
| CN1CCN(C2CC(c3ccc(F)cc3)c3ccccc32)CC1(C)C (single isomer, unassigned; (+)) | 250 | 4900 | – | – | IC50 (Rattus norvegicus [4]): 76 nM; IC50 (Rattus norvegicus [3]; Rattus norvegicus): 5200 nM; IC50 [2]: 650 nM; IC50 (Rattus norvegicus [5]): 25 nM |
| OCCN1CCN(C2CC(c3ccc(F)cc3)c3ccc(Cl)cc32)CC12CCCC2 (single isomer, unassigned; (+)) | 51 | – | – | – | IC50 (Rattus norvegicus [4]; Rattus norvegicus): 440 nM; IC50 (Rattus norvegicus [3]; Rattus norvegicus): 2400 nM; IC50 (Rattus norvegicus [5]; [7]): 120 nM |
| CN1CCN(C2CC(c3ccc(F)cc3)c3ccc(Cl)cc32)CC12CCCC2 (single isomer, unassigned; (+)) | 6.6 | – | – | – | IC50 (Rattus norvegicus [4]; Rattus norvegicus): 690 nM; IC50 (Rattus norvegicus [3]; Rattus norvegicus): 1800 nM; IC50 (Rattus norvegicus [5]; [7]): 150 nM |
| CC(C)N1CCN(C2CC(c3ccc(F)cc3)c3ccc(Cl)cc32)CC1(C)C (single isomer, unassigned; (-)) | 0.66 | – | – | – | ED50 (Rattus norvegicus [1]): 7.1 µM/kg; IC50 (Rattus norvegicus [4]): 5600 nM; ED50 (Mus musculus): 0.76 µM/kg; IC50 (Rattus norvegicus [3]; Rattus norvegicus): 3500 nM; IC50 (Rattus norvegicus [5]): 1300 nM |
| CN1CCN(C2CC(c3ccc(F)cc3)c3ccc(Cl)cc32)CC1(C)C (stereo in doubt; 28) | 1.3 | – | – | – | ED50 (Rattus norvegicus [1]): 25 µM/kg; ED50 (Mus musculus): 0.65 µM/kg; IC50 [2]: 2.1 nM |
| CC(C)N1CCN(C2CC(c3ccc(F)cc3)c3ccc(Cl)cc32)CC1(C)C (stereo in doubt; 29) | 0.82 | – | 6.9 | – | ED50 (Mus musculus): 1.6 µM/kg |
| CN1CCN(C2CC(c3ccc(F)cc3)c3ccc(Cl)cc32)CC12CCCC2 (stereo in doubt; 34) | 0.85 | – | 42 | 1.7 | – |
| OCCN1CCN(C2CC(c3ccc(F)cc3)c3ccc(Cl)cc32)CC12CCCC2 (stereo in doubt; 35) | 1.9 | 13 | – | – | ED50 (Rattus norvegicus [1]): 14 µM/kg; ED50 (Mus musculus): 1.6 µM/kg |
| CN1CCN(C2CC(c3ccc(F)cc3)c3ccccc32)CC1(C)C (stereo in doubt; 39) | 3 | 29 | > 70 | 12 | IC50 [2]: 5.1 nM |
| CC1(C)CN(C2CC(c3ccsc3)c3ccc(Cl)cc32)CCN1 (stereo in doubt; 54) | – | – | – | – | ED50 (Rattus norvegicus [1]): >35 µM/kg; ED50 (Mus musculus): 6.5 µM/kg |
| CN1CCN(C2CC(c3ccc(F)cc3)c3ccc(Cl)cc32)CC1(C)C (stereo in doubt; (+)-28) | 620 | – | – | – | IC50 (Rattus norvegicus [4]): 68 nM; IC50 (Rattus norvegicus [3]): > 1000 nM; IC50 (Rattus norvegicus [5]): 16 nM |
| CN1CCN(C2CC(c3ccccc3)c3ccc(Cl)cc32)CC1(C)C (stereo in doubt; (+)-38) | 15 | 260 | – | – | IC50 (Rattus norvegicus [4]): 26 nM; IC50 (Rattus norvegicus [3]; Rattus norvegicus): 5300 nM; IC50 [2]: 68 nM; IC50 (Rattus norvegicus [5]): 7.5 nM |
| CN1CCN(C2CC(c3ccc(F)cc3)c3ccc(F)cc32)CC1(C)C (stereo in doubt; (+)-40) | 88 | 1500 | – | – | IC50 (Rattus norvegicus [4]): 20 nM; IC50 (Rattus norvegicus [3]): 3700 nM; IC50 [2]: 360 nM; IC50 (Rattus norvegicus [5]): 7.1 nM |
| CC1(C)CN(C2CC(c3ccsc3)c3ccc(Cl)cc32)CCN1 (stereo in doubt; (+)-54) | 440 | 6700 | – | – | IC50 (Rattus norvegicus [4]): 73 nM; IC50 (Rattus norvegicus [3]): 2000 nM; IC50 [2]: 1100 nM; IC50 (Rattus norvegicus [5]): 27 nM |
| CN1CCN(C2CC(c3ccc(F)cc3)c3ccc(Cl)cc32)CC1(C)C (stereo in doubt; (-)-28) | 0.68 | – | – | 0.48 | ED50 (Rattus norvegicus [1]): 9.8 µM/kg; IC50 (Rattus norvegicus [4]): 6500 nM; IC50 (Rattus norvegicus [3]): 7200 nM; IC50 [2]: 1.1 nM; IC50 (Rattus norvegicus [5]): 3200 nM |
| CN1CCN(C2CC(c3ccc(F)cc3)c3ccc(Cl)cc32)CC12CCCC2 (stereo in doubt; (-)-34) | 0.96 | – | – | – | ED50 (Rattus norvegicus [1]): 31 µM/kg; ED50 (Mus musculus): 1.2 µM/kg |
| OCCN1CCN(C2CC(c3ccc(F)cc3)c3ccc(Cl)cc32)CC12CCCC2 (stereo in doubt; (-)-35) | 1 | 5 | – | – | ED50 (Rattus norvegicus [1]): 2.7 µM/kg; ED50 (Mus musculus): 0.49 µM/kg |
| CN1CCN(C2=Nc3cc(Cl)ccc3Nc3ccccc32)CC1 [CLOZAPINE] | – | – | > 120 | 98 | – |
